An excerpt weighted towards active compounds, which were near 3.7% of everything screened.
KCNK3 block – human KCNK3 channel inhibitors, primary screen, CHO cells, FluxOR thallium flux, B-score | Potassium channel subfamily K member 3 (Homo sapiens), O14649 | FluxOR fluorescence; stronger effect = lower value | B-score at 10 µM | actives 0.84% (n = 340,000);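 active = B-score under library mean minus 4 SD, starting fluorescence ratio at most library mean plus 5 SD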;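 note: more negative B-score means stronger inhibition of thallium flux through KCNK3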
KCNQ1 act – potentiators or activators of KCNQ1 channel, primary screen, cell-based, thallium flux, high-throughput | CHO-K1 KCNQ1, thallium flux FluxOR fluorescence; stronger effect = higher value | B-score at 10 µM | actives 0.35% (n = 310,000) | AID 2648, 2010;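 active = fluorescence ratio B-score, a plate-corrected score, at least three library SD, with initial intensity B-score within 5 SD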
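Medium – assay buffer, equal DMSO in all wells · Material – CHO-K1 cell line with stable KCNQ1 potassium channel expression · Signal – kinetic FluxOR thallium fluorescence, 10-s 1-Hz baseline, 110-s post-stimulus read · Compound – single concentration per compound, DMSO matched to controls · Schedule – 37 °C overnight plating, 90-min dark dye load, 20-min compound pretreatment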
hERG rescue – hERG rescue from dofetilide block, primary screen, cell-based, CHO-hERG, FluxOR thallium flux, dofetilide IC70 | Voltage-gated inwardly rectifying potassium channel KCNH2 (Homo sapiens), Q12809 | dofetilide IC70 present | activation (rescue from dofetilide block), less the hit threshold, % at 10 µM | actives 0.51% (n = 310,000);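 active = activation above the mean of controls blocked by dofetilide plus 5 SD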;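 note: thallium influx through hERG after potassium depolarization seen as dye fluorescence rise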
Kir21 inh – inhibitors of mouse Kir2.1 inward-rectifier potassium channel; Inward rectifier potassium channel 2 (Mus musculus), P35561; HEK293-Kir2.1, FluxOR thallium flux fluorescence; stronger effect = lower value; B-score at 10 µM; actives 0.85% (n = 310,000); AID 1672, 2009;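 active = fluorescence ratio B-score at or below minus 3 SD of library scores, with starting-brightness B-score within 2 SD, cut at about -4.2 in these data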;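 note: channel flux triggered by added potassium and thallium sulfate stimulus; B-score of peak minus minimum fluorescence over baseline after thallium stimulus; more negative B-score means stronger Kir2.1 block with less thallium influx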
Target sequence (P35561 whole entry, looked up): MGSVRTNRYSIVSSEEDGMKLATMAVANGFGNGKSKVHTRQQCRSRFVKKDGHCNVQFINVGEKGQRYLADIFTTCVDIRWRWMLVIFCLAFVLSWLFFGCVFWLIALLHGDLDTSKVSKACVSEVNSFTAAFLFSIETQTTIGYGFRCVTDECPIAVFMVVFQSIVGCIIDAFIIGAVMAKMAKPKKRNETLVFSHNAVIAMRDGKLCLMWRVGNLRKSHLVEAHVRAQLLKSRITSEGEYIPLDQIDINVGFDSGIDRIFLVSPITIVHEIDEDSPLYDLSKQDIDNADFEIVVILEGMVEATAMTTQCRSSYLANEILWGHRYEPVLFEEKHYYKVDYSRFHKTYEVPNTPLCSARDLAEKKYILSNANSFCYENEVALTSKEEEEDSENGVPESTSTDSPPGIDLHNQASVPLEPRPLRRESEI
KCNQ1 inh – inhibitors of human KCNQ1 channel, primary screen, cell-based, thallium flux, high-throughput; CHO-K1 KCNQ1, FluxOR thallium flux fluorescence; stronger effect = higher value; B-score at 10 µM; actives 1.3% (n = 310,000);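 active = compounds whose thallium flux B-score, printed positive for inhibition, exceeds three library SD while starting fluorescence stays within three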;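 note: channel opened by potassium depolarization with thallium stimulus after 20 min compound exposure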
KCNK9 inh – KCNK9 potassium channel inhibitors, primary screen, HEK293 cells, thallium flux; B-score at 10 µM; AID 488922, 2010; FluxOR thallium flux fluorescence; stronger effect = lower value; Potassium channel subfamily K member 9 (Homo sapiens), Q9NPC2; actives 1.2% (n = 310,000);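 active = ratio B-score over 3 SD below the library mean, with starting fluorescence within 5 SD of its mean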;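 note: negative B-score means less thallium flux so channel inhibition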
KCNK3 confirm – retest of human KCNK3 channel inhibitors, confirmation, CHO cells, FluxOR thallium flux, triplicate. AID 651638, 2012. shares compounds with KCNK3 block. ratio percent of control, % at 10 µM. actives 99% (n = 2,400). FluxOR fluorescence; 0% buffer, 100% carvedilol maximal block;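 active = ratio percent of control, averaged over triplicates, above buffer control mean plus 5 SD, cut at about 64% in these data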;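 note: ratio is the fluorescence rise from min to max over baseline after thallium stimulus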
KCNK3 noninduced – thallium flux inhibition in non-induced cells, primary screen, counter-screen for KCNK3 inhibitor project, cell-based, non-induced KCNK3 line, FluxOR thallium, triplicate; shares compounds with KCNK3 block; non-induced KCNK3 parental cells; stronger effect = lower value; thallium flux ratio (lower = more inhibition) at 10 µM; actives 40% (n = 2,400); AID 651747, 2012;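 active = thallium flux ratio, averaged over three wells, more than 5 SD below the buffer control mean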;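 note: host cells are CHO cells without KCNK3 induction; ratio is peak minus trough fluorescence over baseline then normalized to buffer controls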
The depositor's hits bear a star; i = inactive; . = no result shown.

SMILES	KCNK3 block	KCNQ1 act	hERG rescue	Kir21 inh	KCNQ1 inh	KCNK9 inh	KCNK3 confirm	KCNK3 noninduced
Cc1c(C(=O)O)cccc1-c1ccc(/C=N/n2cnnc2)o1	i	i	-8	-0.02	i	i	.	.
O=C(Nc1ccc(C(F)(F)F)cc1)c1ccccc1	i	.	.	.	.	.	.	.
CCOC(=O)c1c(NC(=O)CSc2nnc(-c3c[nH]c4ccccc34)n2CCOC)sc2c1CCCCC2	i	i	-6	0.12	i	i	.	.
CCc1cc(CNC(=O)c2cc(COc3ccc(C)nc3)on2)on1	-9.4*	i	-6	1.1	i	i	0	i
CCOc1ccccc1N1CCN(C(=S)NCc2ccc(Cl)cc2)CC1	-9*	i	-12	-0.05	i	i	119*	i
COc1ccc(N2CCOCC2)c(NC(=O)c2cccc3ccccc23)c1	-9.5*	i	-7	-0.42	i	i	108*	i
COc1cccc(NC(=O)Nc2cc(C(=O)O)ccc2C)c1	i	i	-6	-0.48	i	i	.	.
C/C(=N\Nc1cccc2cccnc12)c1ccccc1O	-10*	i	-7	0.52	i	i	108*	i
Cc1nc2c(c(C)nn2-c2ccccc2)c(C)c1CCC(=O)NCCCOC(C)C	i	i	-6	0.37	i	i	.	.
CC(C)n1nnc(-c2ccc(OCc3ccccc3F)cc2)n1	-9.1*	i	-7	0.15	i	-7.9*	99*	i
COCc1c(C(=O)N2CCc3ccccc32)oc2ccccc12	-11*	i	-4	-0.02	i	i	86*	i
CSc1ccccc1NC(=O)c1cc(-c2cccnc2)nc2ccc(Br)cc12	-13*	i	-9	-0.1	i	i	109*	0.15*
O=C(CCN1CCc2ccccc21)c1ccc2c(c1)OCCO2	i	i	-8	0.86	i	i	.	.
